Test results published in ChEMBL document CHEMBL1145016, “Synthesis and antitumor activity of conjugates of muramyldipeptide or normuramyldipeptide with hydroxyacridine/acridone derivatives” (J Med Chem, 2003).
Active and inactive are the calls of the source.

Columns and labels:
Mus musculus [1] = assay: Evaluated in vivo for percent growth delay in mice at 8.40 mg/kg for 8 days by intraperitoneal treatment on UACC-62 melanoma cell line; conditions: dose 8.4 mg/kg
Mus musculus [2] = assay: Evaluated in vivo for toxic deaths of mice at 5.60 mg/kg for 24 (38) days by intraperitoneal treatment on MDA-MB-435 breast […] cell line; assay type: toxicity, organism-based; set-up: dose 5.6 mg/kg, route intraperitoneal; conditions: ip, 5.6 mg/kg
Summary of the method: (§1)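 Nude mice carrying subcutaneous human tumor xenografts, tested at NCI Bethesda; compound given on the stated schedule, intraperitoneally (IP) or intravenously (IV). Three dose levels were tested, and the table reports only the optimal one. Toxic deaths are scored per treatment group alongside tumor weight end points.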

Mus musculus [3] = assay: Evaluated in vivo for percent treated/control of mice at 3.35 mg/kg for 10 days by intraperitoneal treatment on NCI-H522 non-small cell lung cell line
Mus musculus [4] = assay: Evaluated in vivo for percent growth delay in mice at 5.60 mg/kg for 11 days by intraperitoneal treatment on A498 renal cell line; conditions: dose 5.6 mg/kg
Mus musculus [5] = assay: Evaluated in vivo for toxic deaths of mice at 5.60 mg/kg for 5 days by intraperitoneal treatment on HCT-15 colon cell line; assay type: toxicity, organism-based; set-up: dose 5.6 mg/kg, route intraperitoneal; conditions: ip, 5.6 mg/kg, 120 h
Summary of the method: as §1

Mus musculus [6] = assay: Evaluated in vivo for percent growth delay in mice at 3.35 mg/kg for 10 days by intraperitoneal treatment on NCI-H522 non-small cell lung cell line
[7] = Evaluated in vivo for intraperitoneal + subcutaneous score in hallow fiber assay; assay type: functional
Summary of the method: (§2)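 NCI hollow fiber preliminary in vivo assay; scores recorded separately for intraperitoneal (ip) and subcutaneous (sc) fiber implantation sites, with an activity criterion applied (Y/N). Procedure detailed in prior work.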

Mus musculus [8] = assay: Evaluated in vivo for percent of tumor weight in treated/control of mice at 8.40 mg/kg for 8 days by intraperitoneal treatment on UACC-62 melanoma cell line; conditions: dose 8.4 mg/kg
[9] = Evaluated in vivo for intraperitoneal score in hallow fiber assay; assay type: functional
Summary of the method: as §2

Mus musculus [10] = assay: Evaluated in vivo for toxic deaths of mice at 3.35 mg/kg for 7 days by intraperitoneal treatment on SK-MEL-28 melanoma cell line; conditions: ip, 168 h
Mus musculus [11] = assay: Evaluated in vivo for percent of tumor weight in treated/control of mice at 3.35 mg/kg for 7 days by intraperitoneal treatment on SK-MEL-28 melanoma cell line
Mus musculus [12] = assay: Evaluated in vivo for toxic deaths of mice at 3.35 mg/kg for 10 days by intraperitoneal treatment on NCI-H522 non-small cell lung cell line; conditions: ip, 240 h
Mus musculus [13] = assay: Evaluated in vivo for percent of tumor weight in treated/control of mice at 5.60 mg/kg by intraperitoneal treatment; conditions: dose 5.6 mg/kg
Mus musculus [14] = assay: Evaluated in vivo for percent growth delay in mice at 5.60 mg/kg for 7 days by intraperitoneal treatment on AS283 lymphoma cell line; assay type: functional; conditions: dose 5.6 mg/kg
[15] = Evaluated in vivo for subcutaneous score in hallow fiber assay; assay type: functional
Summary of the method: as §2

Mus musculus [16] = assay: Evaluated in vivo for percent growth delay in mice at 5.60 mg/kg for 8 days by intraperitoneal treatment on COLO 205 colon cell line; conditions: dose 5.6 mg/kg
[17] = Tested for cytotoxicity (lethal concentration) of compound, activity expressed as MID log LC50; assay type: functional
Summary of the method: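 MID is the calculated mean of LC50 concentrations (M) across the cell line panel, where LC50 is the half-lethal concentration. It is reported as a log value.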

Mus musculus [18] = assay: Evaluated in vivo for percent of tumor weight in treated/control of mice at 5.60 mg/kg for 8 days by intraperitoneal treatment on COLO 205 colon cell line; conditions: dose 5.6 mg/kg
Mus musculus [19] = assay: Evaluated in vivo for percent of tumor weight in treated/control of mice 5.60 at mg/kg for 11 days by intraperitoneal treatment on A498 renal cell line
Mus musculus [20] = assay: Evaluated in vivo for toxic deaths of mice at 5.60 mg/kg for 12 days by intraperitoneal treatment on COLO 205 colon cell line; assay type: toxicity, organism-based; set-up: dose 5.6 mg/kg, route intraperitoneal; conditions: ip, 5.6 mg/kg, 288 h
Summary of the method: as §1

Mus musculus [21] = assay: Evaluated in vivo for percent growth delay in mice at 3.35 mg/kg for 7 days by intraperitoneal treatment on SK-MEL-28 melanoma cell line
Mus musculus [22] = assay: Evaluated in vivo for toxic deaths of mice at 8.40 mg/kg for 8 days by intraperitoneal treatment on UACC-62 melanoma cell line; conditions: ip, 8.4 mg/kg, 192 h
Mus musculus [23] = assay: Evaluated in vivo for percent growth delay in mice at 5.60 mg/kg for 15 days by intraperitoneal treatment on UACC-257 melanoma cell line; conditions: dose 5.6 mg/kg
MCF7 = assay: Tested for cytotoxicity of compound against MCF-7 (breast) cell line; IA means inactive.; assay type: functional, cell-based; conditions: Homo sapiens
NCI-H460 = assay: Tested for cytotoxicity of compound against NCI-H460 (lung)cell line; IA means inactive.; assay type: functional, cell-based; conditions: Homo sapiens
SF-268 = assay: Tested for cytotoxicity of compound against SF-268 (CNS) cell line; IA means inactive.; assay type: functional, cell-based; conditions: Homo sapiens

CC(=O)N[C@@H]1[C@H](OCc2ccccc2)OC(CO)C(O)[C@H]1OC(C)C(=O)N[C@H](C)C(=O)N[C@H](CCC(=O)OCCCNc1c2ccccc2nc2cccc([N+](=O)[O-])c12)C(N)=O (stereo partly specified)
Growth delay (T-C/C) (Mus musculus [1]): 107%
Toxic deaths (Mus musculus [2]): 1
Tumor weight (Mus musculus [3]): 89%
Growth delay (T-C/C) (Mus musculus [4]): 3%
Toxic deaths (Mus musculus [5]): 2
Growth delay (T-C/C) (Mus musculus [6]): 1%
Score [7]: 4
Tumor weight (Mus musculus [8]): 1%
Score [9]: 2
Toxic deaths (Mus musculus [10]): 0
Tumor weight (Mus musculus [11]): 105%
Toxic deaths (Mus musculus [12]): 1
Tumor weight (Mus musculus [13]): 60%
Growth delay (T-C/C) (Mus musculus [14]): 16%
Score [15]: 2
Growth delay (T-C/C) (Mus musculus [16]): -7%
MID log LC50 [17]: 5.78 M
Tumor weight (Mus musculus [18]): 65%
Tumor weight (Mus musculus [19]): 68%
Toxic deaths (Mus musculus [20]): 1
Growth delay (T-C/C) (Mus musculus [21]): -3%
Toxic deaths (Mus musculus [22]): 0
Growth delay (T-C/C) (Mus musculus [23]): 1%

O=[N+]([O-])c1cccc2nc3ccccc3c(NCCO)c12
MID log LC50 [17]: 5.9 M

CC(=O)N[C@@H]1[C@H](OCc2ccccc2)OC(CO)C(O)[C@H]1OC(C)C(=O)N[C@H](C)C(=O)N[C@H](CCC(=O)OCCCNC(=O)c1cccc2cc3ccccc3nc12)C(N)=O (stereo partly specified)
IA (MCF7): inactive
IA (NCI-H460): inactive
IA (SF-268): inactive

CC(=O)N[C@@H]1[C@H](OCc2ccccc2)OC(CO)C(O)[C@H]1OC(C)C(=O)N[C@H](C)C(=O)N[C@H](CCC(=O)OCCCCNC(=O)c1cccc2cc3ccccc3nc12)C(N)=O (stereo partly specified)
IA (MCF7): inactive
IA (NCI-H460): inactive
IA (SF-268): inactive

CC(=O)N[C@@H]1[C@H](OCc2ccccc2)OC(CO)C(O)[C@H]1OC(C)C(=O)N[C@H](C)C(=O)N[C@H](CCC(=O)OCCNC(=O)c1cccc2cc3ccccc3nc12)C(N)=O (stereo partly specified)
IA (MCF7): inactive
IA (NCI-H460): inactive
IA (SF-268): inactive

CC(=O)N[C@@H]1[C@H](OCc2ccccc2)OC(CO)C(O)[C@H]1OCC(=O)N[C@H](C)C(=O)N[C@H](CCC(=O)OCCNC(=O)c1cccc2cc3ccccc3nc12)C(N)=O (stereo partly specified)
IA (MCF7): inactive
IA (NCI-H460): inactive
IA (SF-268): inactive
